“Also recorded” adds a separate entry of the source.
How the values were obtained:
[1] = tested on: U266 MM cells; assay: Cyto-ID autophagy assay; type: cell-based, Human; details: U266, 1 μM
In short: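 U266 cells exposed to 1 μM test compound or vehicle for 6 h at 37 °C, washed, then stained 30 min in the dark with Cyto-ID Green plus DAPI (100 ng/ml) in 1% FBS assay buffer. Flow cytometry gave MFI and % Cyto-ID+ in live singlet cells. Confocal imaging (Hoechst/Cyto-ID) gave mean cytoplasmic intensity per group, compared by Kruskal–Wallis.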

[2] = tested on: ULK3; assay: Immunoblot in U266 MM cells; type: cell-based, Human; details: 6 h
In short: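 Lysates quantified by BCA; 30 μg protein run on 10–15% SDS-PAGE (100 V, 2 h) and transferred to PVDF. Membranes blocked 1 h in TBST with 5% milk/5% BSA, probed overnight at 4 °C with primary (1:1000), then HRP secondary (1:1000). ECL detection; densitometry values annotated on the blot.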

[3] = tested on: MM cells (5TGM1, 8226, and U266); assay: MTS assay on MM cells; type: cell-based
In short: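 MM lines grown at 37 °C in RPMI 1640 with 10% heat-inactivated FBS plus pen/strep and plated at 2 × 10^5 cells/mL (96-well) or 3 × 10^5 cells/mL (384-well). Exposed to test compound or vehicle (HPβCD or DMSO) for 48 h. MTS absorbance read at 490 nm after 2 h at 37 °C; mean of technical replicates; three independent experiments.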

For Cc1sc2c(c1C)C(c1ccc(Cl)cc1)=N[C@@H](CC(=O)OC(C)(C)C)c1nnc(C)n1-2 [JQ1], the “autophagy (Cyto-ID)” value [1] was “had no effect; also recorded: did not impact autophagy”.

Cc1[nH]c(/C=C2\C(=O)Nc3ccccc32)c(C)c1CCC(=O)O [SU6668] was tested, and the ULK3 protein levels [2] was “does not impact”.

N#CC[C@H](C1CCCC1)n1cc(-c2ncnc3[nH]ccc23)cn1 [ruxolitinib] was tested, and the “cell survival in vitro” value [3] was “had no effect; also recorded: not affected”.
